From PubChem BioAssay
TRPC4 block = inhibitors of mouse TRPC4 channel; AID 2247; 0.39% of 300,000 active; HEK293 TRPC4beta/mu-opioid, DAMGO-evoked Fluo4 calcium flux; stronger effect = lower value; B-score at 10 µM;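 active = B-score over 3 SD under the library average, no early fluorescence shift, positive overall ratio signal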
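material = TRPC4beta/mu-opioid receptor HEK293 cell line | probe or stimulus = sequential submaximal and maximal DAMGO stimulation | compound dosing = one concentration per compound | measured by = Fluo4 Ca2+ flux fluorescence | evaluation = integrated fluorescence ratio relative to baseline, converted to per-well B score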
TRPC4 act = TRPC4 (mouse) channel activation | HEK293 TRPC4beta/mu-opioid, Fluo4 calcium fluorescence; stronger effect = higher value | Q9QUQ5 | 0.49% of 310,000 active | B-score at 10 µM;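 active = B-score above 5 SD of library B-scores, and initial fluorescence ratio not above library mean plus 5 SD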;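 note: positive B-score marks a calcium rise read as TRPC4 activation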
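Technique: kinetic Fluo4 calcium fluorescence; Test system: TRPC4beta and mu-opioid receptor HEK293 stable cells; Measure: B-scored integrated calcium fluorescence ratio; Benchmarks: low control buffer alone, high control maximal DAMGO; Schedule: 45 min room-temperature Fluo4 loading, 110 s read.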
TRPC6 inh = inhibitors of mouse TRPC6 channel; Q61143; HEK293-TRPC6, membrane potential dye, ACh-evoked depolarization; stronger effect = lower value; B-score at 10 µM; 1.1% of 310,000 active; AID 2553;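 active = B-score under library mean minus 3 SD, initial fluorescence not abnormally high, positive integrated signal ratio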;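 note: B-score derived from integrated fluorescence ratio over the kinetic read; more negative B-score means stronger inhibition of depolarization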
Target sequence (Q61143 whole entry, looked up): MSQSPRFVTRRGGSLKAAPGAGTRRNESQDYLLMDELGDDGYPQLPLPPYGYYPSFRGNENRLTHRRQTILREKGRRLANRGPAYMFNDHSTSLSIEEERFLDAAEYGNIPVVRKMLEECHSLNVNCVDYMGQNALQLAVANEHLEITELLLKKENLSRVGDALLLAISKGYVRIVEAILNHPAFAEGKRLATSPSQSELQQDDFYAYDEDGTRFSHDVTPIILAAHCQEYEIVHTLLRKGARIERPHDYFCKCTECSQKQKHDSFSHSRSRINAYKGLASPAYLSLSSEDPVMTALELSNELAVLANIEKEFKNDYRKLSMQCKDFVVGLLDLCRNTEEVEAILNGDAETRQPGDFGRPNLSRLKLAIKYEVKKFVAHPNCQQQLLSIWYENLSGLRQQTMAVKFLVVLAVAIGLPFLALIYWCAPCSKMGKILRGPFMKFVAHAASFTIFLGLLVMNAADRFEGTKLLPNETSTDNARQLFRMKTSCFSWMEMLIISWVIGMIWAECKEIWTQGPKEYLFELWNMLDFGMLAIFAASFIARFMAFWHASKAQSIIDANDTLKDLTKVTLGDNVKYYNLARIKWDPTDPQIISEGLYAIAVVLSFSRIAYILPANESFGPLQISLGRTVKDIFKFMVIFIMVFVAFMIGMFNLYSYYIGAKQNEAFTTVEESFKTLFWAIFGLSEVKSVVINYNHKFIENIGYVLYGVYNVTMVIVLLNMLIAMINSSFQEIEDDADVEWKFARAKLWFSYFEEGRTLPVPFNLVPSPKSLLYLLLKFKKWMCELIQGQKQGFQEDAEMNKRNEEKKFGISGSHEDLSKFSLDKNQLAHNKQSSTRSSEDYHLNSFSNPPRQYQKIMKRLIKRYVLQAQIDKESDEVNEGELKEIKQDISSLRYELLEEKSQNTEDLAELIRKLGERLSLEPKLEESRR
TRPC6 act = activators of mouse TRPC6 channel. 0.13% of 310,000 active. HEK293-TRPC6 membrane potential dye fluorescence; stronger effect = higher value. B-score at 10 µM. Q61143;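 active = B-score of the integrated fluorescence ratio above library mean plus 3 SD, and starting fluorescence ratio within library mean plus 5 SD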;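 note: higher score means more depolarization so channel activation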
TRPC4 potent = allosterically enhances the mouse TRPC4 cation channel | Q9QUQ5 | HEK293 TRPC4beta/mu-opioid, DAMGO EC20, Fluo-4 Ca2+ flux; stronger effect = higher value | B-score at 10 µM | 0.42% of 310,000 active;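 active = B-score of calcium response area above 5 SD of library B-scores, with initial fluorescence ratio within 5 SD of library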
Hits are given with their value; - = inactive. Rows were chosen to be rich in hits. Some 2.3% of all compounds tested hit in one or more screens of this group.

SMILES	TRPC4 block	TRPC4 act	TRPC6 inh	TRPC6 act	TRPC4 potent
CCN1CCN(c2ccc([N+](=O)[O-])cc2C=C2C(=O)NC(=O)NC2=O)CC1	-	-	-	-	15
CCN1CCN(c2cc(N3CCCC3)c([N+](=O)[O-])cc2F)CC1	-	-	-	-	17
N[C@@H](Cc1ccccc1)C(=O)N1C[C@H]2C[C@@H](C1)c1cccc(=O)n1C2	-	-	-	-	-
COc1ccc(C(=O)OC2CC3CCC(C2)[N+]3(C)[O-])cc1OC (centres undefined)	-	-	-	-	-
NC(N)=N/N=C/c1ccc(N(c2ccccc2)c2ccccc2)cc1	-	86	-	-	-
Nc1ccc(Cl)cc1C(=O)c1ccccc1Cl	-	-	-	-	34
NNc1n[nH]c(=S)n1N	-	-	-	-	-
COc1ccc(OC)c(N2C(=O)/C(=C/c3ccco3)C(=O)NC2=S)c1	-	-	-	-	10
CC(=O)N1CCC(N2CCCC(C(=O)c3cccc(Cl)c3)C2)CC1 (centres undefined)	-	-	-5.7	-	-
CCOc1cc(CNCCc2c[nH]c3ccccc23)cc(Cl)c1OC	-	159	-	-	-
CCc1ccc(CN2CCN(Cc3cc(Br)ccc3O)CC2)cc1	-	-	-	-	-
O=C(O)c1ccccc1NC(=O)N1C[C@H]2C[C@@H](C1)c1cccc(=O)n1C2	-	-	-	-	-
Cc1[nH]c2ccccc2c1CCN	-	-	-	-	-
O=[N+]([O-])c1ccc(N2CCCC2)c(F)c1Br	-	-	-	-	-
CCOC(=O)c1c(C)n(Cc2ccc(F)cc2)c2ccc(O)cc12	-	-	-	-	-
CCc1nc2ccccc2c(=O)n1-c1ccccc1[N+](=O)[O-]	-	-	-	-	-
CCN1CCN(Cc2cc(Br)ccc2O)CC1	-	-	-	-	23
CCCCN1C(=O)NC(=O)C2(Cc3c(nc4ccccn4c3=O)N3CCc4ccccc4C32)C1=O (centres undefined)	-	-	-	-	57
CCCCn1c(O)c(C(C)=NCCc2c[nH]c3ccccc23)c(=O)[nH]c1=O	-	-	-	-	-
CCN1CCN(Cc2cc(Br)cc(Br)c2O)CC1	-	200	-	-	-
CCCCCSc1cc(O)c(C(CNC)C(C)C)cc1OC (centres undefined)	-	-	-	-	-
c1ccc2c(CCNC3CCCCC3)c[nH]c2c1	-	-	-	-	-
CC(C)CN(CC(C)C)c1ccc(C=C2C(=O)NC(=S)NC2=O)cc1[N+](=O)[O-]	-7	-	-	-	-
N[C@@H]1CCCC[C@H]1N.O=C(O)C(=O)O.[Pt]	-	-	-	-	-
COc1cc(OC)c(OC)cc1CNCCc1ccc2c(c1)OCO2	-	-	-	-	-
SMILES	TRPC4 block	TRPC4 act	TRPC6 inh	TRPC6 act	TRPC4 potent
CCOC(=O)c1c(C)n(CC(O)CN2CCOCC2)c2cc(Br)c(OC)cc12 (centres undefined)	-	-	-	-	-
COc1cccc(CCNCc2ccc(SC)cc2)c1	-	-	-	-	-
CN1CCCC(C(=O)c2ccc(Cl)cc2)C1 (centres undefined)	-9	126	-	-	-
CC1CC(C)CN(CC(=O)c2ccc(OC(F)F)cc2)C1 (centres undefined)	-	52	-	-	-
O=c1[nH]c(=O)n(CCc2ccccc2)c(O)c1C=NC1CC1	-	-	-	-	14
C#CCN1C(=O)C2(C(C#N)=C(N)OC(C)=C2C(=O)OCc2ccccc2)c2ccccc21 (centres undefined)	-	-	-	-	29
CN1CCN(Cc2cc(=O)n3ccsc3n2)CC1	-	-	-	-	27
O=c1[nH]c(=S)n(-c2ccc(Cl)cc2)c(O)c1/C=N/N1CCOCC1	-	-	-	-	-
CC(Cc1ccccc1)NCC(=O)Nc1cc(N(C)C)nc2ccccc12 (centres undefined)	-6	-	-	-	-
C/C(CC(c1ccccc1)c1c(O)c2ccccc2oc1=O)=N\Nc1ccc([N+](=O)[O-])cc1[N+](=O)[O-] (centres undefined)	-	-	-	-	-
CCCCN1C(=O)NC(=O)C2(Cc3c(nc4c(C)cccn4c3=O)N3CCc4ccccc4C32)C1=O (centres undefined)	-	-	-	-	19
CCc1cc2c(N3CCN(C)CC3)ncnc2s1	-	-	-	-	-
O=C(O)C(O)(c1ccccc1)C1CCCC1 (centres undefined)	-	-	-	-	-
C#CCN(C)[C@H](C)Cc1ccccc1	-	-	-	-	-
O=C(CN1CCCC1)Nc1ccc(Cl)cc1C(=O)c1ccccc1	-6	-	-	-	-
CC(C)(C)c1ccc(C(=O)C2CCCN(C3CCC3)C2)cc1 (centres undefined)	-	57	-	-	-
COC(=O)[C@]12OC[C@]34C([C@@H](O)[C@@H]1O)[C@]1(C)CC(=O)C(O)=C(C)[C@@H]1C[C@H]3OC(=O)[C@H](O)[C@@H]24 (some centres undefined)	-	-	-	-	-
O=C(C1CC(c2ccccc2O)=NO1)N1CCC2(CC1)OCCO2 (centres undefined)	-	-	-	-	-
Cc1cc(OCC(=O)N2CCC(C(N)=O)CC2)c2c3c(c(=O)oc2c1)CCCC3	-	-	-	-	-
Cc1ccc[n+](CC(O)Cn2c3ccccc3c3ccccc32)c1 (centres undefined)	-	-	-	-	-
c1ccc2[nH]c(CCNC3CCCCC3)nc2c1	-	65	-	-	-
O=C(c1ccc(Cl)cc1)C1CCCN(Cc2ccon2)C1 (centres undefined)	-	-	-	-	-
C/C(=C\c1ccc(N(C)C)cc1)[N+](=O)[O-]	-	-	-	-	-
O=C(c1cc(F)ccc1F)C1CCCN(Cc2ccc3nonc3c2)C1 (centres undefined)	-	-	-	-	-
Cc1ccc(-c2cc(-c3ccccc3)cc(-c3ccccc3)[n+]2-c2ccc(C(=O)O)cc2)cc1	-	-	-	-	-
SMILES	TRPC4 block	TRPC4 act	TRPC6 inh	TRPC6 act	TRPC4 potent
CN1CCN(c2c(N)c(=O)oc3ccccc23)CC1	-	-	-	-	10
Cc1ccc2c(c1)C1CN(C)CCC1N2C(=O)c1cn(-c2ccccc2)nc1-c1ccccc1 (centres undefined)	-	-	-	-	23
COc1ccc(OC)c(N2Cc3ccccc3C2=N)c1	-7	-	-	-	-
Cc1ccc(-c2cc(-c3ccc(C)cc3)[n+](C)o2)cc1	-	-	-	-	-
O=C(COc1ccc(Cl)cc1Cl)N1CCN(C/C=C/c2ccccc2)CC1	-	-	-	-	13
Fc1cccc(C2NCCc3[nH]cnc32)c1 (centres undefined)	-	162	-	-	-
CN(C)c1ccc(/C=C/[N+](=O)[O-])cc1	-	-	-	19	-
CC1(C)CC(N(CCc2ccccc2)Cc2ccccc2)CCO1 (centres undefined)	-6	-	-	-	-
